# Experimental data of several laboratories.
# TYK2 JH1: Non-receptor tyrosine-protein kinase TYK2, JH1 (TYK2, Homo sapiens, UniProt P29597)
# TYK2: Non-receptor tyrosine-protein kinase TYK2 (TYK2, Homo sapiens, UniProt P29597)
# TYK2 JH2: Non-receptor tyrosine-protein kinase TYK2, JH2 (TYK2, Homo sapiens, UniProt P29597)
SMILES,target,read-out,technique,tested at,remaining binding
O=C(NCCCN1CCOCC1)c1ccc(Nc2ncc(Cl)c(-c3ccc(Cl)s3)n2)cc1,TYK2 JH1,binding,competition with immobilised ligand,1 µM,26%
O=C(N[C@H]1CCCCC/C=C\C2C[C@@]2(C(=O)O)NC(=O)[C@@H]2C[C@@H](Oc3ccncc3)CN2C1=O)OC1CCCC1 (stereo partly drawn),TYK2 JH1,binding,competition with immobilised ligand,1 µM,98%
CN(C)c1ncc(F)c(-c2cnn3ncccc23)n1,TYK2,binding,,1 µM,70%
CN(C)C(=O)Cn1cc(-c2nc(C3(c4ccc(-c5cnc(N)nc5)cc4)CC3)no2)cn1,TYK2 JH2,cell-free assay,competition with immobilised ligand,1 µM,90%
CN1CCN(c2ccc(Nc3nccc(-c4ccccc4)n3)cc2C(F)(F)F)CC1,TYK2,binding,,10 µM,0%
CC1CCCN1c1nccc(-c2cnn3ncccc23)n1 (stereo not drawn),TYK2,binding,,1 µM,87%
O=C1CCc2cc(Nc3cc(OC4CCOCC4)c([N+](=O)[O-])cc3Cl)ccc2N1,TYK2 JH2,cell-free assay,competition with immobilised ligand,1 µM,94%
Cc1cnn2ncc(-c3ccnc(N(C)C)n3)c2c1,TYK2,binding,,1 µM,32%
C[C@@H]1CN(c2ccc3ncc(-c4ccc5[nH]nc(C6CC6)c5c4)n3n2)C[C@H](C)O1,TYK2,binding,competition with immobilised ligand,0.5 µM,100%
O=C(NCC1CCOCC1)c1n[nH]cc1NC(=O)c1c(F)cccc1F,TYK2 JH2,binding,competition with immobilised ligand,1 µM,59%
CN(C)c1nccc(-c2cnn3ncccc23)n1,TYK2,binding,,1 µM,100%
O=C(c1ccc(Nc2nccc(-c3cc4ccccc4s3)n2)cc1)N1CCC(N2CCCC2)CC1,TYK2 JH2,binding,competition with immobilised ligand,1 µM,0.1%
COc1cnc(Nc2cccc(S(N)(=O)=O)c2)nc1N1CCN(c2ccccc2)C(=O)C1,TYK2 JH2,binding,competition with immobilised ligand,1 µM,13%
CN(c1nccc(-c2cnn3ncccc23)n1)C1CC1,TYK2,binding,,1 µM,100%
Nc1ncc2c(n1)-c1c([nH]c3ccc(C#CC4CC4)cc13)CCCC2,TYK2 JH2,binding,competition with immobilised ligand,1 µM,73%
C[C@H](NC(=O)c1cnc2n1[C@](C)(Cc1ccc(C#N)cc1)C(=O)N2c1cc(Cl)c(F)c(Cl)c1)C(=O)NC1(c2ccccn2)CC1,TYK2 JH2,cell-free assay,competition with immobilised ligand,1 µM,100%
CN(CCCC(F)(F)F)c1nccc(-c2cnn3ncccc23)n1,TYK2 JH1,cell-free assay,competition with immobilised ligand,1 µM,100%
CCc1ccccc1C(=O)Nc1n[nH]c2c(C)c(F)c(C3C(C#N)=C(C)N(C)C(C)=C3C#N)cc12,TYK2 JH1,cell-free assay,competition with immobilised ligand,1 µM,100%
N#Cc1ccccc1CSc1nnc2c(n1)[nH]c1ccccc12,TYK2 JH1,binding,competition with immobilised ligand,10 µM,96%
O=C(NCCCN1CCOCC1)c1ccc(Nc2nccc(-c3cc4ccccc4s3)n2)cc1,TYK2 JH2,binding,competition with immobilised ligand,1 µM,0%
Cc1noc([C@H]2C[C@@H](c3ccc(C(F)(F)F)cc3)CN(C(=O)N3CCS(=O)(=O)C3)C2)n1,TYK2 JH1,cell-free assay,competition with immobilised ligand,1 µM,100%
